# Screening data from PubChem.
# Compounds with a hit are over-represented: about 2.5% of the library has one in this group of screens.
# zfTRPN1 agonist = zebrafish TRPN1 (NompC) channel agonism; AID 1424; 220,000 tested, 0.18% active; activation, % at 3 µM; HEK293 zebrafish TRPN1-YFP, Fluo-8 calcium fluorescence; 100% = response to 87 µM carbachol;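 active = activation above its plate's cutoff, the mean activation of test wells on that plate plus 3 SD, cut at about 19% in these data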
#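 Control set: carbachol 87 µM as high control, DMSO as low control; system: HEK293 stable line with zebrafish TRPN1-YFP; read-out: % activation versus carbachol response; detection: intracellular calcium fluorescence with Fluo-8; doses: single test compound dose, 3 µM nominal, 0.3% DMSO; schedule: dye 1 h 37 °C plus 30 min RT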
# OX1R antag-1 = antagonists of human orexin 1 receptor | O43613 | CHO/OX1R cells, Fluo-8 calcium fluorescence, orexin A | inhibition, % at 5 µM | 330,000 tested, 0.43% active | AID 434989;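 active = inhibition above its plate's threshold, mean inhibition of all tested compounds on the plate plus 3 SD, cut at about 37% in these data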
# Target sequence (O43613 whole entry, looked up): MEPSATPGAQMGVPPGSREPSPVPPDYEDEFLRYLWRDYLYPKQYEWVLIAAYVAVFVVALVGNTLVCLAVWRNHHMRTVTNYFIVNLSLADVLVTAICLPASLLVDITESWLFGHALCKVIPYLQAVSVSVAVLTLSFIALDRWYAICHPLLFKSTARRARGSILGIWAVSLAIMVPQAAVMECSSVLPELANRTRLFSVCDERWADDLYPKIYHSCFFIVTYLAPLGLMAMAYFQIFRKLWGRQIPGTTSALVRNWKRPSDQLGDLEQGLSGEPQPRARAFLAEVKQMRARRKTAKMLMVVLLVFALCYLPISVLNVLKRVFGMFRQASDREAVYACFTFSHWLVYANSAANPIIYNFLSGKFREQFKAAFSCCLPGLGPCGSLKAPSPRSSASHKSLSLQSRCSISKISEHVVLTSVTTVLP
# TRPML3 agonist = agonists of human TRPML3 channel | 220,000 tested, 0.29% active | activation, % at 3 µM | Q8TDD5 | HEK293 TRPML3-YFP, Fluo-8 calcium fluorescence; 100% = the carbachol control signal;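 active = activation above its plate's cutoff, the mean activation of the plate's test wells plus 3 SD, cut at about 12% in these data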
#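 Test system: HEK293 cells stably carrying human TRPML3-YFP; Doses: single dose, 3 µM final nominal compound, 0.3% DMSO final; Schedule: dye loading 1 h 37 °C then 30 min ambient, 125 s read; Technique: Fluo-8 calcium fluorescence; Benchmarks: high control carbachol 87 µM, low control DMSO.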
# OX1R antag-2 = antagonists of human orexin 1 receptor (OX1R); OX1R-expressing cells, FRET antagonist read-out; inhibition, % at 6.6 µM; 330,000 tested, 1.8% active; AID 485270; in the data active = inhibition mostly above about 38%, no sharp cut-off; inactive = mostly below about 40%
# CHO parental Ca = signal in parental CHO cells, OX1R antagonist counter-screen; parental CHO-K1, ATP-induced calcium, Fluo-8 fluorescence; inhibition, % at 5.6 µM; 330,000 tested, 0.63% active; AID 463079;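 active = inhibition above that plate's mean sample inhibition plus 3 SD, cut at about 26% in these data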
#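 Material: Parental CHO cells | Reagent: ATP | Compound dosing: Single nominal dose of 5.6 µM per compound | Detection: Intracellular calcium via Fluo-8 no-wash fluorescent dye | Read-out: % inhibition of ATP-induced calcium mobilization | Benchmarks: Low control ATP plus DMSO, high control DMSO only | Replicates: Singlicate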
# Hits are given with their value; - = inactive; . = not tested or not shown.
SMILES,zfTRPN1 agonist,OX1R antag-1,TRPML3 agonist,OX1R antag-2,CHO parental Ca
CC(=O)N1c2ccc(S(=O)(=O)NCCc3ccc(S(N)(=O)=O)cc3)cc2CC1C (centres undefined),.,-,.,-,-
Cc1cc(C(C)(C)C)ccc1NC(=O)CC(C)(C)CC(=O)O,-,-,-,-,-
Nc1nccc(/C=C/c2c(F)cccc2Cl)n1,-,-,-,-,-
CN(C)c1ccc(NC(=O)Nc2csc3ccccc23)cc1,-,-,-,57,-
COc1cc2ccccc2cc1C(=O)OCC(=O)N1CCOCC1,-,-,-,-,-
COc1ccc(/C=C2\SC(=O)N(CCNC(=O)Cc3coc4cc(C)ccc34)C2=O)cc1OC,-,-,-,54,-
CC(C)c1ccc(/C=C2\SC(N3CCOCC3)=NC2=O)cc1,-,-,-,-,-
Cc1cccc(-c2ocnc2C(=O)Nc2ccccc2NC(=O)c2ccccn2)c1,.,-,.,66,-
C#CCN1C(=O)S/C(=C/C=C/c2ccc(N(C)C)cc2)C1=O,-,79,-,-,72
CCOC(=O)C(C(=O)OCC)c1cc(Br)c2noc3c2c1C(=O)c1ccccc1-3,-,-,-,-,38.5
CC(C)(CC(=O)N1CCN(c2ccc(Cl)cc2)CC1)CC1=NS(=O)(=O)c2ccccc2N1,-,-,-,-,75
Cc1ccc(C)c(S(=O)(=O)N2CCCOC2CNC(=O)C(=O)NCc2ccccc2)c1 (centres undefined),.,-,.,-,-
Cc1cccnc1Nc1nc(-c2ccc(O)c(O)c2)cs1,-,-,-,-,-
Cc1cc(C)c(O)c(-c2cc(C(=O)Nc3c(C)n(C)n(-c4ccccc4)c3=O)[nH]n2)c1,-,-,-,-,-
COc1ccccc1/C=N/NC(=O)c1cc2c(ccc3ccccc32)o1,.,-,.,65,-
Cc1ccc(S(=O)(=O)NCCC(=O)OCc2ccc([N+](=O)[O-])cc2)cc1C,.,-,.,-,41
Cc1cc(SCC(=O)N(C)C2CCCCC2)nc2ccccc12,.,-,.,36,-
O=C(Oc1cccc(Nc2ncnc3ccccc23)c1)c1ccccc1Cl,-,53,-,95,71
O=C(NCc1cccnc1)C(=O)N/N=C/c1ccc([N+](=O)[O-])cc1,-,-,-,59,-
Cc1cc(C)cc(C(=O)NCC(=O)OCN2C(=O)c3ccccc3C2=O)c1,.,-,.,-,-
COc1cc(C(=O)Nc2nc(-c3cccs3)cs2)cc(OC)c1OC,-,-,-,49,-
C[n+]1cc(C(=O)N2CCCCC2)ccc1/C=C/c1c[nH]c2ccccc12,-,-,-,69,-
CCCCNC(=O)C1CCC(CNS(=O)(=O)c2cccc3nsnc23)CC1 (centres undefined),.,-,.,-,-
O=C(CN(Cc1ccco1)Cc1ccco1)Nc1cc(S(=O)(=O)N2CCCCC2)ccc1Cl,.,74,.,-,48
S=c1[nH]cc(-c2ccc(Cl)cc2)n1Cc1ccccc1,-,-,-,-,93
SMILES,zfTRPN1 agonist,OX1R antag-1,TRPML3 agonist,OX1R antag-2,CHO parental Ca
CC1Oc2ccccc2N(Cc2cccc(F)c2)C1=O (centres undefined),.,-,.,-,-
Cc1nn(-c2ccccc2)c(N)c1N=Nc1ccc2ccccc2c1,-,-,-,-,-
Cc1cc(F)ccc1S(=O)(=O)Nc1ccccc1C(=O)Nc1ccccc1-c1nc2ccccc2[nH]1,-,-,-,-,30
COc1cc(C(=O)NCc2nnc(SCC(=O)NCc3ccco3)o2)cc(OC)c1OC,.,-,.,-,-
CCOc1cc(/C=C2\CCCc3c2nc2ccccc2c3C(=O)O)ccc1OC,.,-,.,133.2,-
CCCc1ccc(OCc2ccc(C(=O)NN)o2)c(OC)c1,.,-,.,-,-
O=C(COC(=O)c1cccnc1Nc1ccccc1F)NCCN1C(=O)CSC1=O,-,-,-,55,-
COCCN1C(=O)/C(=C/c2ccc(N3CCCC3)cc2C)SC1=S,-,-,-,-,31.5
CC(C)(C)c1cc(C(=O)NNc2cc(C(F)(F)F)ccc2Cl)n(Cc2ccccc2)n1,-,-,-,45,-
Cc1ccc(OCCNS(=O)(=O)c2ccc(N3CCCC3=O)cc2)cc1C,-,-,-,35,-
CCOC(=O)c1sc(NC(=O)Nc2cccc(Cl)c2)cc1C,-,-,-,47,34
CCn1nnc(NC(=O)c2ccc([N+](=O)[O-])o2)n1,-,-,-,69,-
CS(=O)(=O)c1ccccc1COC(=O)Nc1ccc(Cl)cc1,-,-,-,-,-
O=C(CSc1cccc[n+]1[O-])Nc1ccc(Cl)cc1F,.,-,.,-,-
CCc1nc2c(s1)CCc1onc(-c3ccc(Cl)cc3)c1-2,.,-,.,-,-
CC1(C)CC2(CC(c3ccccc3F)c3ccc(O)c(O)c3O2)NC(=S)N1 (centres undefined),-,-,-,-,-
CC(=O)N1CCc2c(sc(NC(=O)c3ccc([N+](=O)[O-])o3)c2C#N)C1,-,.,-,.,.
CN(Cc1nc2ccccc2c(=O)[nH]1)C(=O)c1ccccc1OCc1ccc(Cl)cc1,.,-,.,56,-
C/C(=N/NC(=O)c1cc2ccccc2cc1O)C1C(=O)c2ccccc2C1=O,-,-,-,65,-
COc1ccccc1-c1nnc2sc(COc3ccccc3)nn12,-,-,-,-,-
COc1cc(C(=O)NCCc2c[nH]c3ccccc23)ccc1OCc1c(C)noc1C,-,-,-,-,-
CCc1ccc(/C=C/C(=O)C2C(=O)c3ccccc3C2=O)cc1,-,-,-,-,34.8
COc1cccc(C(=O)C[n+]2cccc3cc(OC)ccc32)c1,.,-,.,34,-
O=C(Nc1ccc(C(=O)NCCCN2CCCCC2)cc1)C1=CSCCO1,.,-,.,-,-
CCn1c(NCc2ccc(N(C)C)cc2)nc2ccccc21,-,-,-,-,-
SMILES,zfTRPN1 agonist,OX1R antag-1,TRPML3 agonist,OX1R antag-2,CHO parental Ca
CCC(C)[C@H](NC(=O)N1CC(=O)Nc2ccccc21)C(=O)N[C@H](C(=O)O)c1ccccc1 (some centres undefined),.,-,.,-,-
Cc1ccccc1NC(=O)c1ccc([N+](=O)[O-])o1,-,-,-,70,-
COc1ccccc1N(CC(=O)NCCSCc1ccco1)S(=O)(=O)c1ccccc1,.,-,.,51,-
C(=N\NC1=Nc2cccc3cccc1c23)/c1ccccc1,-,-,-,-,-
CN1CCN(c2ccccc2NC(=O)c2ccc([N+](=O)[O-])o2)CC1,.,-,.,71,-
CNC(=S)NNC(=O)c1sc(-c2cc(C)on2)nc1C,-,-,-,-,-
CC(C)(C)OC(=O)N1CCCC(C(=O)Nc2cccc(C(=O)N3CCCC3)c2)C1 (centres undefined),.,-,.,-,-
COc1cc(-n2c(C)nc3cccnc32)c(Cl)cc1C(=O)O,.,-,.,-,-
Cc1ccc(C(C)C)c(OCC(=O)N/N=C2\CC(=O)CC(C)(C)C2)c1,.,-,.,-,-
